From PubChem
RGS4 block = inhibitors of human RGS4. B-score at 10 µM. P49798. AID 463165. actives 0.45% (n = 310,000). HEK293 M3R/RGS4 inducible, Fluo-4 calcium flux; active compounds read high; triggered by carbachol at its EC20;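 active = B-score, a plate-corrected calcium signal, over three deviations above library mean, with baseline fluorescence within five deviations of library mean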;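 note: RGS4 expression induced by doxycycline in cells with stable M3 receptor; B-score is computed from the integrated fluorescence ratio over baseline after carbachol; higher B-score means a larger calcium signal and so more RGS4 inhibition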
Target sequence (P49798 whole entry, looked up): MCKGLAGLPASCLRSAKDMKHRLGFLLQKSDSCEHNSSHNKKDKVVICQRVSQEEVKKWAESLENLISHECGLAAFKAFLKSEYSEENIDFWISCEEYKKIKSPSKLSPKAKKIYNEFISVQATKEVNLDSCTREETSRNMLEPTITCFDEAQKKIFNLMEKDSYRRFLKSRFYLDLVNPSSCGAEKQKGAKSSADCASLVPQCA
MrgX1 agonist = activates human MrgX1 receptor signaling. MrgX1-HEK293 cells, Fluo-4 calcium fluorescence, agonist mode; active compounds read high. actives 0.44% (n = 310,000). Q96LB2. B-score at 10 µM;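 active = calcium response B-score plate-corrected fluorescence ratio at least 3 library SD, with starting fluorescence B-score inside 5 SD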
Target sequence (Q96LB2 whole entry, looked up): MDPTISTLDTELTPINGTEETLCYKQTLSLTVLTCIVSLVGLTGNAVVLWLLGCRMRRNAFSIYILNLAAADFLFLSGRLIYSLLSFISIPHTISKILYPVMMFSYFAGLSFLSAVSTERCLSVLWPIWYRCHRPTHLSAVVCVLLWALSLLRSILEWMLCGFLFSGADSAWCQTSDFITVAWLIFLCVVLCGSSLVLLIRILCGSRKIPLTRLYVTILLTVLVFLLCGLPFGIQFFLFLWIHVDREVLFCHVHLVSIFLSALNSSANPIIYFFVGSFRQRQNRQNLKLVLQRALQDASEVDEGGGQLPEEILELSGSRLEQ
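System: HEK293 cells stably expressing human MrgX1 receptor; Dosing: test compound in the initial addition of three; Schedule: overnight plating, then 30 min 37 °C plus 30 min room-temperature dye loading; Detection: kinetic calcium dye fluorescence, Fluo-4 NW; Controls: per-plate positive and negative controls for Z′ factor.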
MrgX1 antagonist = human MrgX1 receptor antagonism, primary screen. Q96LB2. MRGX1-HEK293 calcium flux, Fluo-4, BAM8-22 antagonism; active compounds read low. B-score at 10 µM. actives 1.3% (n = 310,000);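 active = calcium-response B-score plate-corrected more than 3 library SD below zero, starting fluorescence within 5 deviations, no agonist response on first addition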;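 note: peak minus trough fluorescence over baseline after final BAM8-22 challenge near maximal dose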
MrgX1 PAM = human MrgX1 positive allosteric modulation, primary screen; B-score at 10 µM; actives 0.63% (n = 310,000); MrgX1-HEK293, Fluo-4 calcium flux, FDSS; active compounds read high; Q96LB2;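 active = plate-corrected calcium response at least 3 library SD above typical, normal starting fluorescence, not activating the receptor alone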;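 note: compound read alongside a low EC10 to EC30 dose of BAM8-22 agonist; peak minus trough fluorescence over baseline measured at the second addition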
RGS4 act = potentiators or activators of RGS4 | AID 463111 | HEK293 M3R/inducible RGS4, carbachol calcium flux Fluo4; active compounds read low | B-score at 10 µM | actives 0.92% (n = 310,000);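 active = B-score of the integrated calcium signal more than 4 SD below the library mean, with starting fluorescence not abnormally high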;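 note: negative B-score means reduced calcium response which marks RGS4 activation or potentiation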
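Detection: kinetic calcium fluorescence imaging with Fluo4-AM dye, 2 µM / Material: HEK293 cells with stable M3R and inducible RGS4 / Schedule: recording 10 s baseline at 1 Hz, 100 s post-agonist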
RGS4 act valid = confirmation of RGS4 activators | shares compounds with RGS4 act | HEK293 M3R/RGS4 inducible, carbachol calcium flux Fluo4 | inhibition, % at 10 µM | actives 89% (n = 1,100) | AID 602282;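 active = inhibition above 3 SD of the buffer control wells, cut at about 41% in these data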;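 note: signal is the integrated peak-minus-minimum Fluo4 fluorescence over baseline ratio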
RGS4 act ctr = RGS4 activator counter-screen hit in non-induced cells. shares compounds with RGS4 act. HEK293 M3R non-induced RGS4, Fluo4 calcium flux; after carbachol challenge at its EC90. inhibition, % at 10 µM. actives 82% (n = 1,100);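 active = inhibition exceeding 3 SD of buffer-only control wells, cut at about 26% in these data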;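 note: percent drop in integrated peak-minus-baseline over baseline Fluo4 ratio after carbachol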
An asterisk follows results filed as active. Rows were chosen to be rich in hits. Some 3.5% of all compounds tested hit in one or more screens of this group.

Screening NS(=O)(=O)c1ccc(CNC(=O)CCSCCC(=O)NCc2ccc(S(N)(=O)=O)cc2)cc1 returned RGS4 block inactive, MrgX1 agonist inactive, MrgX1 antagonist inactive, MrgX1 PAM inactive and RGS4 act inactive.
CCN(CC)CCCOC(=O)C(c1ccccc1)c1ccccc1 was read as RGS4 block inactive, MrgX1 agonist inactive, MrgX1 antagonist -6.2*, MrgX1 PAM inactive, RGS4 act -10*, RGS4 act valid 94* and RGS4 act ctr 94*.
COc1cc(/C=C2\C(=N)N3N=C(S(C)(=O)=O)SC3=NC2=O)ccc1OC(=O)c1cccs1 was read as RGS4 block inactive, MrgX1 agonist inactive, MrgX1 antagonist inactive, MrgX1 PAM 8.2* and RGS4 act inactive.
NC(=O)C1(c2ccccc2)OC1c1ccccc1 (stereo unspecified) was read as RGS4 block inactive, MrgX1 agonist inactive, MrgX1 antagonist inactive, MrgX1 PAM inactive and RGS4 act inactive.
Screening CCCCOc1ccc(C2OC34CCCCC3C(C#N)(C#N)C2(C#N)C(=N)O4)cc1 (stereo unspecified) returned RGS4 block inactive, MrgX1 agonist inactive, MrgX1 antagonist inactive, MrgX1 PAM inactive and RGS4 act inactive.
For Cc1ccc(C(OCC(C)(C)C[N+](C)(C)C)c2ccccc2)cc1 (stereo unspecified) the results were RGS4 block inactive, MrgX1 agonist inactive, MrgX1 antagonist inactive, MrgX1 PAM inactive, RGS4 act -11*, RGS4 act valid 88* and RGS4 act ctr 63*.
For COc1ccc(C(=O)COC(=O)CCS(=O)(=O)c2ccc(C)cc2)c(OC)c1 the results were RGS4 block inactive, MrgX1 agonist inactive, MrgX1 antagonist inactive, MrgX1 PAM inactive and RGS4 act inactive.
Cc1cc(C)c(S(=O)(=O)n2ccc3ccccc32)c(C)c1 was read as RGS4 block inactive, MrgX1 agonist inactive, MrgX1 antagonist inactive, MrgX1 PAM inactive, RGS4 act -9.5*, RGS4 act valid 76* and RGS4 act ctr 29*.
CCN=C1SC(C(=O)Nc2cccc(Br)c2)CC(=O)N1CC (stereo unspecified) was read as RGS4 block inactive, MrgX1 agonist inactive, MrgX1 antagonist inactive, MrgX1 PAM inactive, RGS4 act -7.8*, RGS4 act valid 56* and RGS4 act ctr 84*.
For Cc1c(Cl)cccc1-n1c(SCC(=O)N2CCC(C(=O)O)CC2)nc2ccccc2c1=O the results were RGS4 block inactive, MrgX1 agonist inactive, MrgX1 antagonist inactive, MrgX1 PAM inactive and RGS4 act inactive.
COC(=O)c1ccc(CN2CCC(Oc3cccc(C(=O)N4CCCC4)c3)CC2)cc1 was read as RGS4 block inactive, MrgX1 agonist inactive, MrgX1 antagonist inactive, MrgX1 PAM inactive, RGS4 act -8*, RGS4 act valid 87* and RGS4 act ctr 59*.
COc1ccccc1N1CCN(C(=O)CSc2nc3ccccc3nc2N2CCC(C)CC2)CC1 was read as RGS4 block inactive, MrgX1 agonist inactive, MrgX1 antagonist inactive, MrgX1 PAM inactive, RGS4 act -7.7*, RGS4 act valid 44* and RGS4 act ctr 0.
`C[n+]1cccc2ccc3c(c21)OC(N)=C(C#N)C3c1ccccc1` (stereo unspecified) gave RGS4 block inactive, MrgX1 agonist inactive, MrgX1 antagonist inactive, MrgX1 PAM inactive, RGS4 act -12*, RGS4 act valid 76* and RGS4 act ctr 84*.
Screening Cc1cc(NC(=O)CSc2cn(CCNC(=O)c3ccc(F)cc3)c3ccccc23)no1 returned RGS4 block inactive, MrgX1 agonist inactive, MrgX1 antagonist inactive, MrgX1 PAM inactive, RGS4 act -7.7*, RGS4 act valid 69* and RGS4 act ctr 33*.
CCN(CC)c1ccc(-c2nc3cnccn3c2NC2CCCC2)cc1 was read as RGS4 block inactive, MrgX1 agonist inactive, MrgX1 antagonist inactive, MrgX1 PAM inactive, RGS4 act -7.9*, RGS4 act valid 54* and RGS4 act ctr 0.
Screening O=C(COc1ccc([N+](=O)[O-])cc1)NCC(c1cccs1)N1CCOCC1 (stereo unspecified) returned RGS4 block inactive, MrgX1 agonist inactive, MrgX1 antagonist inactive, MrgX1 PAM inactive and RGS4 act inactive.
For COCCNC(=O)c1ccc(CN2CCC(Cc3ccccc3)CC2)cc1 the results were RGS4 block inactive, MrgX1 agonist inactive, MrgX1 antagonist inactive, MrgX1 PAM inactive and RGS4 act inactive.
Screening CCc1ccc([C@@H]2C[C@H]3CN(Cc4ccccc4OC)C(=O)[C@]34CCCN24)cc1 returned RGS4 block inactive, MrgX1 agonist inactive, MrgX1 antagonist inactive, MrgX1 PAM inactive, RGS4 act -9.5*, RGS4 act valid 79* and RGS4 act ctr 30*.
Screening O=C(c1ccc(-c2ccccc2)cc1)C1CCCN(Cc2ccncc2)C1 (stereo unspecified) returned RGS4 block inactive, MrgX1 agonist inactive, MrgX1 antagonist inactive, MrgX1 PAM inactive and RGS4 act inactive.
Cc1ccccc1Oc1ccc(NC(=O)C2CC=CCC2C(=O)O)cc1 (stereo unspecified) was read as RGS4 block inactive, MrgX1 agonist inactive, MrgX1 antagonist inactive, MrgX1 PAM inactive and RGS4 act inactive.
CCCCn1c(-c2csc(CC)c2)n[nH]c1=S was read as RGS4 block inactive, MrgX1 agonist inactive, MrgX1 antagonist inactive, MrgX1 PAM inactive, RGS4 act -8*, RGS4 act valid 88* and RGS4 act ctr 55*.
CCc1cc(=O)oc2cc(OC(C)C(=O)NCC3CCC(C(=O)O)CC3)c(Cl)cc12 (stereo unspecified) was read as RGS4 block inactive, MrgX1 agonist inactive, MrgX1 antagonist inactive, MrgX1 PAM inactive and RGS4 act inactive.
`O=C(CSc1nnnn1C1CCCC1)Nc1ccccc1F` gave RGS4 block inactive, MrgX1 agonist inactive, MrgX1 antagonist inactive, MrgX1 PAM inactive and RGS4 act inactive.
CCCCCn1c(=O)c2ccccc2n2c(=S)[nH]nc12 was read as RGS4 block inactive, MrgX1 agonist inactive, MrgX1 antagonist inactive, MrgX1 PAM inactive and RGS4 act inactive.
For COc1cccc(OC)c1C(=O)Nc1ccccc1N1CCCC1 the results were RGS4 block inactive, MrgX1 agonist inactive, MrgX1 antagonist inactive, MrgX1 PAM inactive and RGS4 act inactive.
Screening Fc1cc(F)c(NC(=S)N2CCOCC2)c(F)c1 returned RGS4 block inactive, MrgX1 agonist inactive, MrgX1 antagonist inactive, MrgX1 PAM inactive and RGS4 act inactive.
